Screening data as filed in PubChem BioAssay.
Sampled rows, rich in hits. Any-hit rate of the full collection: about 1.5%.
CSN inh: inhibitors of human CSN-mediated cullin deneddylation; inhibition, % at 12.5 µM; AID 651999; Q92905; 0.38% of 360,000 active; Purified CSN, SCF-Nedd8-OG deneddylation, fluorescence polarization;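 active = pattern-corrected inhibition above about 35%, with an unprinted fluorescence ratio check between 0.5 and 1.5, limit read from the data, passing the limit was not always enough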;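 also: 0% = enzyme with substrate and 100% = substrate without enzyme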
Target sequence (Q92905 whole entry, looked up, one chain of several): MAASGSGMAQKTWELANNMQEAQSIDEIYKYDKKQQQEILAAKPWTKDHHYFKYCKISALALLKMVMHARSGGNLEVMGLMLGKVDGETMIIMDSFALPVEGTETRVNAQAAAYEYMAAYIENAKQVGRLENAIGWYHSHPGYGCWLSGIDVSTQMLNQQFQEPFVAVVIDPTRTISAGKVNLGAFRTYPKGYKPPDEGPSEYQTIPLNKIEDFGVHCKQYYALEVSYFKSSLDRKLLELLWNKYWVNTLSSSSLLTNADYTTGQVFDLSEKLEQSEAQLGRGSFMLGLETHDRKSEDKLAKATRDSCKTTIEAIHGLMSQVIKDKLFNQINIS
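test system = HEK293T-derived human Csn5 enzyme | amount = 0.24 nM Csn5 enzyme, final concentration | medium = Tris/NaCl/DTT buffer, pH 7.5 | schedule = 90 min reaction at room temperature | signal = FP | evaluation = inhibition of Csn5 cleavage, % | compound dosing = single dose of 12.5 µM compound with 0.25% DMSO | probe or stimulus = 10 nM SCFSkp2-Nedd8OG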
HNF4A DNA FP: change in binding of human HNF4 alpha to DNA; HNF4a-FITC DNA binding, fluorescence polarization, 1 h; AID 1224865; activity change, % at 10 µM; P41235; 0.3% of 360,000 active; in the data active = activity change above about 30%, passing the limit was not always enough
NR1D1 modulator: Rev-erb alpha (human) modulation; AID 1259318; 0.79% of 370,000 active; Rev-erbα–FITC-DNA binding, fluorescence polarization, 90 min; activity, % at 10 µM;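 active = activity above about 14%, limit read from the data; passing the limit was not always enough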;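 also: 0% = DMSO wells with 35 nM protein and 100% = DMSO wells with 750 nM protein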
aDG glyco up: increases alpha dystroglycan glycosylation. Pro5-aDG cells, alpha-DG glycosylation AlphaScreen (IIH6); 0% Pro5, 100% B10-LARGE cell signal. activation, % at 10 µM. 0.22% of 360,000 active;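 active = activation of at least 8% versus controls, or a plate z-score of at least 8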;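 also: Pro5 are CHO cells carrying HIG-tagged alpha-DG that lacks glycosylation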
Rev-erbA confirm: Rev-erb alpha (human) modulation, hit confirmation; shares compounds with NR1D1 modulator; Rev-erb alpha FITC-DNA binding, fluorescence polarization, 90 min; activation, % at 25 µM; 61% of 3,000 active; AID 1259319;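 active = activation at or above a set limit, or at least 3 SD above the negative control mean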;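 also: 0% = 35 nM protein with DMSO and 100% = 750 nM protein high control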
RORg counter: affects RORgamma DNA binding in a Rev-erb alpha counter-screen. AID 1259320. shares compounds with NR1D1 modulator. 8% of 910 active. purified RORgamma protein-FITC-DNA binding, fluorescence polarization. IC50, µM;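 active = Compounds whose fitted half-maximal concentration for disrupting protein-DNA binding is below 10 micromolar; the record names Rev-erb in its text, so the target is in doubt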
An asterisk follows results filed as active; i = inactive; . = not tested or not shown; + = active, no number.

SMILES | CSN inh | HNF4A DNA FP | NR1D1 modulator | aDG glyco up | Rev-erbA confirm | others
C=CCSc1nc(-c2ccc3c(c2)OCO3)cc(C(F)(F)F)c1C#N | 6.4 | -2.5 | 24.8* | 0.1 | 20.3*
O=C(OC1C(OC(=O)c2cccnc2)C(OC(=O)c2cccnc2)C(OC(=O)c2cccnc2)C(OC(=O)c2cccnc2)C1OC(=O)c1cccnc1)c1cccnc1 (stereo not drawn) | . | . | 4.9 | . | .
CN1C(=O)c2cccc3c(N(C)C)ccc(c23)C1=O | 8.4 | 8.7 | 27.1* | 0.2 | 29.3*
COc1ccc2c(C)cc(SCC(=O)Nc3ncc(Cl)cc3Cl)nc2c1 | -7.6 | 3.3 | 118.9* | -0.2 | 56.0* | RORg counter=>40
CCOC(=O)c1sc(NC(=O)c2ccccc2OC)nc1C | -0.4 | 7.8 | 40.5* | 0.3 | 23.2*
COC(=O)c1cc(-c2cccc3c2sc2ccccc23)c(=O)n2c1CCC2 | . | . | 3.8 | . | .
CN(/N=C/c1cccnc1)c1cnn(-c2ccc(F)c(Cl)c2)c(=O)c1Cl | 6.6 | 1.5 | 25.9* | -0.3 | 5.9
CN(C)C(=O)NCCCC#Cc1ccccc1 | . | . | 8.3 | . | .
Cn1c(SCC(=O)Nc2ccc(Cl)cc2)nnc1C1CC1 | -5.9 | 1.2 | 0.9 | 0.0 | .
CC(C)CNc1cccc2c1S(=O)(=O)N(Cc1cn(Cc3ccc(C(F)(F)F)cc3)nn1)Cc1ccccc1O2 | . | . | 2.6 | . | .
Cc1cccc(-c2cccc3c4c([nH]c23)[C@@H]2C[C@H](N(C)C(=O)c3ccco3)[C@H]([C@H](C)O)CN2CC4)c1 | . | . | -0.1 | . | .
N#CC1=C(SCC(N)=O)NC2=C(C(=O)c3ccccc32)C1c1ccc(Cl)cc1 (stereo not drawn) | -2.2 | -0.3 | 33.0* | 0.1 | 54.4* | RORg counter=>40
Cc1ccc(C(=O)CSc2nc3cc(S(=O)(=O)N4CCOCC4)ccc3o2)cc1 | 0.5 | 0.7 | -4.7 | 0.1 | .
Cc1c2oc3c(C)ccc(C(=O)OC(C)C4NC(=O)C(C(C)C)N(C)C(=O)CN(C)C(=O)C5CCCN5C(=O)C(C(C)C)NC4=O)c3nc-2c(C(=O)OC(C)C2NC(=O)C(C(C)C)N(C)C(=O)CN(C)C(=O)C3CCCN3C(=O)C(C(C)C)NC2=O)c(N)c1=O (stereo not drawn) | . | . | -7.9 | . | .
CC(C)(C)CN1C(=O)C(=O)NC[C@@H]1CC1CCCCC1 | 3.0 | -2.4 | 4.7 | -0.2 | .
O=C(Nc1nc(-c2cc3ccccc3oc2=O)cs1)c1ccc(Br)o1 | 8.0 | 1.3 | 53.7* | -0.1 | 31.0*
COc1cc(C=Nn2c(-c3cc(-c4ccccc4)n[nH]3)n[nH]c2=S)ccc1OC(C)=O | . | . | 0.1 | . | .
O=C(Nc1nc2ccccc2n1CCOc1ccccc1)c1ccco1 | 2.8 | -2.0 | 1.0 | 1.4 | .
COC(=O)c1sc(NC(=S)NC(=O)c2ccccc2F)nc1C | 4.9 | -0.3 | 43.2* | -0.2 | -0.4
Nc1c(C(=O)Nc2ccccc2F)sc2nc(Cc3ccccc3)cc(C(F)(F)F)c12 | 16.6 | 9.1 | 108.4* | 0.0 | 81.1*
CCN(CC)c1ccc2c(c1)OC(N)=C(C#N)C2c1cccnc1 (stereo not drawn) | 71.4 | 78.0 | 53.0* | -0.5 | 48.1*
COc1ccccc1OCCSc1nc2ccccc2c(=O)[nH]1 | 1.8 | -2.6 | 14.5 | -0.1 | .
CCOC(=O)c1c(-n2c(C)cc(C=O)c2C)sc2c1CCCC2 | 4.4 | 0.8 | -1.9 | 0.1 | .
CCc1ccc(/C(C)=N/NC(=O)CNC(=O)/C=C/c2ccccc2OC)cc1 | 1.3 | 1.0 | -1.0 | 0.2 | .
O=C(CSc1nnc(-c2ccccc2)n1-c1ccc(Cl)cc1)Nc1ccccc1-c1ccccc1 | . | . | 1.7 | . | .
SMILES | CSN inh | HNF4A DNA FP | NR1D1 modulator | aDG glyco up | Rev-erbA confirm | others
CC(=O)Nc1ccc(O)c(-c2nc3ccccc3s2)c1 | 6.8 | 1.1 | 230.7* | -0.4 | 384.6* | RORg counter=>40
O=C(O)C1CSCN1 (stereo not drawn) | . | . | 3.4 | . | .
NC(=O)c1c(NC(=O)c2ccc(S(=O)(=O)N3CCOCC3)cc2)sc2c1CCCCC2 | 1.1 | -3.0 | 8.6 | -0.2 | .
O=S1(=O)c2c(cccc2N2CC[C@@H](O)C2)O[C@H]2CCN1C2 | . | . | -2.2 | . | .
CC12CN3CC(C)(CN(C1)C3c1ccc3ccccc3c1O)C2=O (stereo not drawn) | 4.2 | 2.6 | 7.0 | -0.2 | .
Cc1nc(SCC(=O)NCCc2ccccc2)c2oc3ccccc3c2n1 | -2.9 | -1.4 | + | 2.8 | + | RORg counter=>40
COc1ccccc1CNc1ncnc2cc(Cl)ccc12 | 6.7 | -2.3 | 179.7* | 4.0 | 137.2* | RORg counter=i
CCn1cc(C(=O)NCCc2ccc(Cl)cc2)c(=O)c2cc(S(=O)(=O)N(C)C)ccc21 | -3.6 | 3.5 | 43.9* | -0.1 | 26.8*
CN(/N=C/c1cccnc1)C1=NS(=O)(=O)c2ccccc21 | -4.2 | 2.6 | 0.5 | -0.4 | .
O=c1[nH]c(-c2ccc3c(c2)OCO3)nc2c1sc(=S)n2-c1ccccc1 | 3.4 | -17.4 | 76.0* | 1.3 | 17.9
C=CCN(CC#Cc1ccccc1)Cc1ccc(OC)cc1 | . | . | -2.7 | . | .
CN(C)[C@@H]1C(=O)C(C(=O)NCN2CCCC2)=C(O)[C@@]2(O)C(=O)C3=C(O)c4c(O)cccc4[C@@](C)(O)[C@H]3C[C@@H]12 | . | . | -4.6 | . | .
O=S(=O)(Cc1cc(Sc2ccc(Cl)cc2)nc(-c2ccccc2)n1)c1ccccc1 | 3.7 | 0.1 | 6.6 | 0.2 | .
CCOC(=O)CC(=O)CSc1nc(-c2ccc3c(c2)OCO3)cc(C(F)(F)F)c1C#N | 0.8 | 3.6 | 110.3* | 0.4 | 84.5* | RORg counter=>40
COc1ccc2c(-c3ccccc3)cc(SCC(=O)NC(N)=O)nc2c1 | 13.1 | 1.3 | 39.6* | 0.2 | 14.2
O=C(Nc1nc(=O)c2ccccc2s1)c1ccc(Cl)cc1 | 2.9 | 6.8 | 78.3* | 0.0 | 107.2* | RORg counter=>40
CCCCCCc1cc2cc(S(=O)(=O)c3ccc(C)cc3)c(=O)oc2cc1O | -4.9 | 6.6 | -12.0 | 0.1 | .
CN[C@@H]1[C@H](O)[C@@H](O[C@@H]2[C@@H](O)[C@H](O[C@H]3OC(CN)=CC[C@H]3N)[C@@H](N)C[C@H]2N)OC[C@]1(C)O | . | . | -7.8 | . | .
CC(=O)c1cccc(NC(=O)c2cccc(NC(=O)c3ccco3)c2)c1 | 7.1 | 3.4 | 44.6* | -0.1 | 98.8* | RORg counter=5.74*
COc1ccc(/C=C2\SC(=O)N(CCC(=O)Nc3ccccc3)C2=O)cc1OC | -7.8 | 2.9 | 32.3* | -0.2 | 33.6* | RORg counter=>40
Oc1ccccc1-c1cc(C(F)(F)C(F)F)nc(-c2ccccc2)n1 | 0.0 | 0.1 | 3.9 | -0.2 | .
Cc1cc(NC(=O)c2cc(-c3ccccn3)nc3ccccc23)no1 | -2.4 | -1.8 | -0.4 | -0.2 | .
O=C(NCc1ccccc1Cl)C1CCCN(c2nc3ccccc3o2)C1 (stereo not drawn) | . | . | -9.4 | . | .
CCN1/C(=C/C=C/c2sc3ccccc3[n+]2CC)Sc2ccccc21 | 105.1 | 94.0 | . | 1.0 | .
O=C(OCC(=O)N1CCCc2ccccc21)c1cc(Br)ccc1O | -0.5 | 1.3 | 36.1* | -0.1 | 26.3*
